# Tests used:
# [1] = tested on: C. albicans (strain SC5314); experiment: Antifungal activity; assay type: cell-based
# Outline: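 SC5314 from −80 °C glycerol stock streaked on YM agar (37 °C, 48 h); colonies cultured in glucose–salt–biotin medium, pH 7.1, at 25 °C for 18 h (also printed as 30 °C, 24–36 h). Diluted to 1 × 10^5–1 × 10^6 cells/mL in GSB over test compound in DMSO (1 μL per 100 μL). Alamar Blue added after 24 h; MIC from absorbance-maximum shift 570→600 nm. Amphotericin B, itraconazole controls.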
# [2] = target: T1, C. glabrata DHFR (CgDHFR) (Candida glabrata, UniProt Q6FPH0); experiment: DHFR enzyme inhibition; assay type: biochemical
# T1 sequence (Q6FPH0 1-217): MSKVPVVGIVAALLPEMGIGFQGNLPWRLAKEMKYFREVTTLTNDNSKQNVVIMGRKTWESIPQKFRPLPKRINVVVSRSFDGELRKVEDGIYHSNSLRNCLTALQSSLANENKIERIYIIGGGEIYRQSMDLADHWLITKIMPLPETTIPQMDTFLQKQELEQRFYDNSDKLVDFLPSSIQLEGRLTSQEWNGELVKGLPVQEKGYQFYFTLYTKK
SMILES,MIC C. albicans in the presence of 0.01% Triton X-100 [1],IC50 [2] [nM]
COc1ccc(-c2ccccc2)cc1C(C)C#Cc1c(C)nc(N)nc1N (stereo not drawn) [Compound 2],do inhibit the growth of C. albicans,
CCc1nc(N)nc(N)c1C#CC(C)c1cc(OC)cc(-c2ccncc2)c1 (stereo not drawn) [Compound 1],,89
"CCc1nc(N)nc(N)c1C#CC(C)c1ccc(-c2ccc(C)cc2)nc1 (stereo not drawn) [Compound 47, 6-Ethyl-5-[3-(6-p-tolyl-pyridin-3-yl)-but-1-ynyl]-pyrimidine-2,4-diamine]",not significantly changed,

# From article PMC3983340 (Journal of Medicinal Chemistry, 2014)
